Laboratory results as given in ChEMBL document CHEMBL1129428 (J Med Chem, 1996).

Experiments:
Mus musculus [1] = experiment: Compound was tested for toxicity after intraperitoneal injection into mice by using toxicity screen test after 4 hr; assay type: organism-based; settings: in vivo, ip
Method in brief: (§1)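 Mice injected intraperitoneally at 30, 100 and 300 mg/kg and examined 0.5 and 4 h afterwards. Each entry is the minimum dose giving activity (MES protection, scPTZ protection, or rotorod failure for neurotoxicity) in half or more of the mice. Activity is called absent if nothing occurs at 300 mg/kg.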

Mus musculus [2] = experiment: Compound was tested for anticonvulsant activity after intraperitoneal injection into mice by using MES screen test after 1 hr; assay type: functional; settings: ip
Method in brief: (§2)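 Quantitative intraperitoneal mouse testing in the MES, scPTZ or rotorod neurotoxicity screens at the peak time given for each compound (0.25–2 h). ED50 or TD50 reported in mg/kg with 95% CI and slope (SE).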

Mus musculus [3] = experiment: Anticonvulsant activity after intraperitoneal injection into mice by using scPTZ screen after 0.5 hr; assay type: functional
Mus musculus [4] = experiment: Compound was tested for anticonvulsant activity after intraperitoneal injection into mice by using scPTZ screen test after 1 hr; assay type: functional; settings: ip; method in brief: as §2
Rattus norvegicus [5] = experiment: Compound was tested for anticonvulsant activity after Oral Administration into Rats by using MES screen test after 4h,dose 12.5 mg/kg; number of rats out of four which were protected; assay type: functional
Method in brief: (§3)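 Rats received the compound orally. […] Rats were tested in the MES screen at 0.25, 0.5, 1, 2 and 4 h. Each value is the number of rats protected out of 4. The test followed NINDS procedures.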

[6] = Partition coefficient (logP); assay type: physicochemical; settings: octanol/water
Method in brief: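 Partition between 1-octanol and buffer at pH 7.4, with solutions prepared in 1-octanol before buffer is added. Quantified by UV, using λmax and ε values measured in 1-octanol.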

Rattus norvegicus [7] = experiment: Compound was tested for anticonvulsant activity after Oral Administration into Rats by using MES screen test after 1h,dose 12.5 mg/kg; number of rats out of four which were protected; assay type: functional; method in brief: as §3
Mus musculus [8] = experiment: Toxicity after intraperitoneal injection into mice by using toxicity screen test after 0.5 hr; assay type: organism-based; settings: in vivo, ip; method in brief: as §1
[9] = Compound was tested for toxicity after intraperitoneal injection into mice by using neurotoxicity screen test after 2 hr; assay type: organism-based; settings: mouse, in vivo, ip; method in brief: as §2
Mus musculus [10] = experiment: Anticonvulsant activity after intraperitoneal injection into mice by using MES screen test after 0.5 hr; assay type: functional
Rattus norvegicus [11] = experiment: Anticonvulsant activity after oral administration into rats; assay type: functional; parameters: concentration or dose not given beside the values
Mus musculus [12] = experiment: Anticonvulsant activity after intraperitoneal injection into mice measured in a maximal electroshock scree (MES) screen; assay type: functional
Rattus norvegicus [13] = experiment: Compound was tested for anticonvulsant activity after Oral Administration into Rats by using MES screen test after 2h,dose 12.5 mg/kg; number of rats out of four which were protected; assay type: functional; method in brief: as §3
Rattus norvegicus [14] = experiment: Compound was tested for anticonvulsant activity after Oral Administration into rat by using MES screen test after 2 hr; assay type: functional
Method in brief: (§4)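 Rats dosed orally, typically at 50 mg/kg first, then mostly 12.5 mg/kg (some compounds at 30 mg/kg), and tested by maximal electroshock. Four rats per compound, scored at 0.25, 0.5, 1, 2 and 4 h as the number of rats protected out of 4.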

[15] = Compound was tested for toxicity after oral administration in rat by using neurotoxicity screen test after 4 hr; assay type: organism-based; settings: in vivo
Method in brief: (§5)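 Rat neurotoxicity after oral dosing, observed at 0.25, 0.5, 1, 2, 4, 6, 8 and 24 h (8 h omitted for one compound).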

Rattus norvegicus [16] = experiment: Compound was tested for anticonvulsant activity after Oral Administration into Rats by using MES screen test after 0.25h,dose 12.5 mg/kg; number of rats out of four which were protected; assay type: functional; method in brief: as §3
Rattus norvegicus [17] = experiment: Compound was tested for anticonvulsant activity after Oral Administration into Rats by using MES screen test after 2h,dose 50 mg/kg; number of rats out of four which were protected; assay type: functional; method in brief: as §3
Rattus norvegicus [18] = experiment: Compound was tested for anticonvulsant activity after Oral Administration into Rats by using MES screen test after 0.25h,dose 50 mg/kg; No activity was demonstarted; assay type: functional, organism-based; parameters: dose 50 mg/kg; method in brief: as §3
Rattus norvegicus [19] = experiment: Compound was tested for anticonvulsant activity after Oral Administration into Rats by using MES screen test after 0.5h,dose 50 mg/kg; No activity was demonstarted; assay type: functional, organism-based; parameters: dose 50 mg/kg; method in brief: as §3
Rattus norvegicus [20] = experiment: Compound was tested for anticonvulsant activity after Oral Administration into Rats by using MES screen test after 1h,dose 50 mg/kg; number of rats out of four which were protected; assay type: functional; method in brief: as §3
Rattus norvegicus [21] = experiment: Compound was tested for anticonvulsant activity after Oral Administration into Rats by using MES screen test after 4h,dose 50 mg/kg; number of rats out of four which were protected; assay type: functional; method in brief: as §3
Rattus norvegicus [22] = experiment: Compound was tested for anticonvulsant activity after Oral Administration into Rats by using MES screen test after 0.25h,dose 12.5 mg/kg; No activity was demonstarted; assay type: functional, organism-based; parameters: dose 12.5 mg/kg; method in brief: as §3
[23] = Compound was tested for toxicity after oral administration in rat by using neurotoxicity screen test after 2 hr; assay type: organism-based; settings: in vivo; method in brief: as §5
[24] = Compound was tested for […] after intraperitoneal injection into mice by using neurotoxicity screen test after 2 hr; assay type: organism-based; settings: mouse, in vivo, ip; method in brief: as §2
Rattus norvegicus [25] = experiment: Compound was tested for anticonvulsant activity after Oral Administration into rat by using MES screen test after 4 hr; assay type: functional; method in brief: as §4
Mus musculus [26] = experiment: Anticonvulsant activity after intraperitoneal injection into mice by using scPTZ screen test after 4 hr; assay type: functional
Rattus norvegicus [27] = experiment: Compound was tested for anticonvulsant activity after Oral Administration into Rats by using MES screen test after 2h,dose 12.5 mg/kg; No activity was demonstarted; assay type: functional, organism-based; parameters: dose 12.5 mg/kg; method in brief: as §3
[28] = Protection index = TD50/ED50 (MES); assay type: ADME, organism-based; settings: rat, in vivo; read-out: PI
Rattus norvegicus [29] = experiment: Compound was tested for anticonvulsant activity after Oral Administration into Rats by using MES screen test after 1h,dose 12.5 mg/kg; No activity was demonstarted; assay type: functional, organism-based; parameters: dose 12.5 mg/kg; method in brief: as §3
Rattus norvegicus [30] = experiment: Compound was tested for anticonvulsant activity after Oral Administration into Rats by using MES screen test after 0.5h,dose 12.5 mg/kg; No activity was demonstarted; assay type: functional, organism-based; parameters: dose 12.5 mg/kg; method in brief: as §3
[31] = Compound was tested for toxicity after oral administration in rat by using neurotoxicity screen test after 0.25-24 hr; assay type: organism-based; settings: in vivo; method in brief: as §5
Mus musculus [32] = experiment: Compound was tested for anticonvulsant activity after intraperitoneal injection into mice by using scPTZ screen test after 0.5 hr; assay type: functional; settings: ip; method in brief: as §1
Rattus norvegicus [33] = experiment: Compound was tested for anticonvulsant activity after Oral Administration into Rats by using MES screen test after 0.5h,dose 50 mg/kg; number of rats out of four which were protected; assay type: functional; method in brief: as §3
[34] = Protection index = TD50/ED50; assay type: ADME; settings: read-out: PI
Rattus norvegicus [35] = experiment: Compound was tested for anticonvulsant activity after Oral Administration into Rats by using MES screen test after 0.25h,dose 50 mg/kg; number of rats out of four which were protected; assay type: functional; method in brief: as §3
Mus musculus [36] = experiment: Compound was tested for anticonvulsant activity after intraperitoneal injection into mice by using MES screen test after 4 hr; assay type: functional; settings: ip; method in brief: as §1
[37] = Compound was tested for toxicity after intraperitoneal injection into mice by using neurotoxicity screen test after 4 hr; assay type: organism-based; settings: mouse, in vivo, ip; method in brief: as §1

NC(=O)N/N=C/c1ccc(Sc2ccc(F)cc2)cc1
Dose (Mus musculus [1]): 100 mg/kg | ED50 (Mus musculus [2]): 12.4 mg/kg | Dose (Mus musculus [3]): 30 mg/kg | ED50 (Mus musculus [4]): > 120 mg/kg | Activity (Rattus norvegicus [5]): 4 | logP [6]: 2.8 | Activity (Rattus norvegicus [7]): 4 | Dose (Mus musculus [8]): 300 mg/kg | TD50 at 2 h [9]: 88 mg/kg | Dose (Mus musculus [10]): 30 mg/kg | Activity (Rattus norvegicus [11]): 3 | Dose (Mus musculus [12]): 30 mg/kg | Activity (Rattus norvegicus [13]): 4 | ED50 (Rattus norvegicus [14]): 4.98 mg/kg | TD50 at 4 h [15]: 183 mg/kg | Activity (Rattus norvegicus [16]): 1

NC(=O)N/N=C\c1ccccc1Oc1ccccc1
Activity (Rattus norvegicus [17]): 1 | Activity (Rattus norvegicus [18]): No activity | Activity (Rattus norvegicus [19]): No activity | Activity (Rattus norvegicus [20]): 2 | Activity (Rattus norvegicus [21]): 1

NC(=O)N/N=C/c1ccc(Oc2c(F)cccc2F)cc1
Dose (Mus musculus [1]): 300 mg/kg | Activity (Rattus norvegicus [22]): No activity | Dose (Mus musculus [3]): 300 mg/kg | Activity (Rattus norvegicus [5]): 4 | TD50 at 2 h [23]: > 500 mg/kg | TD50 at 2 h [24]: 125 mg/kg | Dose (Mus musculus [8]): 300 mg/kg | Dose (Mus musculus [10]): 30 mg/kg | ED50 (Rattus norvegicus [25]): 5.53 mg/kg | Activity (Rattus norvegicus [11]): 2 | Dose (Mus musculus [12]): 30 mg/kg | Activity (Rattus norvegicus [13]): 4 | Dose (Mus musculus [26]): 300 mg/kg

CCCCOc1ccc(Oc2ccc(/C=N/NC(N)=O)cc2)cc1
Dose (Mus musculus [1]): 300 mg/kg | Activity (Rattus norvegicus [22]): No activity | Activity (Rattus norvegicus [27]): No activity | Dose (Mus musculus [3]): 300 mg/kg | Activity (Rattus norvegicus [5]): 2 | TD50 at 2 h [23]: > 100 mg/kg | selectivity ratio [28]: > 2.18 | Dose (Mus musculus [8]): 300 mg/kg | Dose (Mus musculus [10]): 300 mg/kg | ED50 (Rattus norvegicus [25]): 45.8 mg/kg | Dose (Mus musculus [12]): 100 mg/kg | Activity (Rattus norvegicus [29]): No activity | Dose (Mus musculus [26]): 300 mg/kg | Activity (Rattus norvegicus [30]): No activity

NC(=O)N/N=C/c1ccc(Oc2ccc(F)c(F)c2)cc1
Activity (Rattus norvegicus [17]): 4 | ED50 (Mus musculus [2]): 14.5 mg/kg | TD50 [31]: > 500 mg/kg | Dose (Mus musculus [3]): 30 mg/kg | ED50 (Mus musculus [32]): 72.8 mg/kg | logP [6]: 2.76 | Activity (Rattus norvegicus [20]): 4 | TD50 at 2 h [24]: 94.8 mg/kg | Activity (Rattus norvegicus [33]): 4 | Dose (Mus musculus [10]): 100 mg/kg | ED50 (Rattus norvegicus [25]): 2.37 mg/kg | selectivity ratio [34]: 1.3 | Dose (Mus musculus [12]): 30 mg/kg | Activity (Rattus norvegicus [21]): 4 | Dose (Mus musculus [26]): 300 mg/kg | Activity (Rattus norvegicus [35]): 2

CCC(C)c1ccc(Oc2ccc(/C=N\NC(N)=O)cc2)cc1 (stereo not given)
Dose (Mus musculus [1]): 100 mg/kg | Activity (Rattus norvegicus [22]): No activity | TD50 [31]: > 322 mg/kg | ED50 (Mus musculus [4]): 86.9 mg/kg | ED50 (Mus musculus [36]): 13.4 mg/kg | Activity (Rattus norvegicus [5]): 4 | TD50 at 4 h [37]: 131 mg/kg | Activity (Rattus norvegicus [7]): 2 | Dose (Mus musculus [8]): 300 mg/kg | Dose (Mus musculus [10]): 100 mg/kg | ED50 (Rattus norvegicus [25]): 3.21 mg/kg | Activity (Rattus norvegicus [11]): 2 | selectivity ratio [34]: 1.51 | Dose (Mus musculus [12]): 30 mg/kg | Activity (Rattus norvegicus [13]): 3 | Dose (Mus musculus [26]): 100 mg/kg
